Published values gathered from unrelated publications.
Compare with care: the assays were run in different laboratories.
Target: Serine/threonine-protein kinase haspin (HASPIN, Homo sapiens, UniProt Q8TF76)
Residues used in one study (Q8TF76 1-798): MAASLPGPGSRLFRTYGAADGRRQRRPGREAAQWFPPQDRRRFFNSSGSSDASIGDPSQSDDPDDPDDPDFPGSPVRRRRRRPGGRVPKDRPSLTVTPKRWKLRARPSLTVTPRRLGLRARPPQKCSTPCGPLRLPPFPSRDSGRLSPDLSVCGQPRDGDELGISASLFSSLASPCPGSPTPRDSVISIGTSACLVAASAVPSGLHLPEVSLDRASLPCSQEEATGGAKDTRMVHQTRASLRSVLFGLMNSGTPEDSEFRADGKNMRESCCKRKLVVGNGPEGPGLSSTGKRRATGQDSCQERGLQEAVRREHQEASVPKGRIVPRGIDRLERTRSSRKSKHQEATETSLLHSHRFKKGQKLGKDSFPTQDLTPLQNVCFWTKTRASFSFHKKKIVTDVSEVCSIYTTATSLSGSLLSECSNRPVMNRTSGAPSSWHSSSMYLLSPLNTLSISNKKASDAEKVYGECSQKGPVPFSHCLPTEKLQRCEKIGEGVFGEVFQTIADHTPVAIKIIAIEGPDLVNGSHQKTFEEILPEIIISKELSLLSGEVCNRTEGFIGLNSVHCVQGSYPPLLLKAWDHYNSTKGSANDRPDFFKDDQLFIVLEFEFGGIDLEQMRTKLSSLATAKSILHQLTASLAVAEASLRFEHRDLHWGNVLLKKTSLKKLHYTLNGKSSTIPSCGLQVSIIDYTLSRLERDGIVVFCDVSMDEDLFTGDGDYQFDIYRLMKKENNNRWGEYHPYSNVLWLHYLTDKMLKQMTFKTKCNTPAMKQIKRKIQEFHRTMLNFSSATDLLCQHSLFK

| Structure (SMILES) | test | setting | quantity | result |
| --- | --- | --- | --- | --- |
| CN(C)C(=O)Cn1cc(-c2nc([C@@](C)(c3ccc(-c4cnc(N)nc4)cc3)C3CC3)no2)cn1 | cell-free assay, competition with immobilised ligand | 1 µM | remaining binding | 100% |
| Cc1ccc(Nc2nccc(N(C)c3ccc4c(C)n(C)nc4c3)n2)cc1S(N)(=O)=O | enzyme activity, inhibitor | 10 µM | inhibition | 8% |
| O=C1NC(=O)c2cc(Nc3ccc(F)cc3)c(Nc3ccc(F)cc3)cc21 | cell-free assay | 0.5 µM | remaining signal | 95.1% |
| Cn1cncc1C1=CN(c2ncnc3[nH]cnc23)CCS1 | enzyme activity, inhibitor, radiometric | 50 nM | inhibition | 25.6% |
| Cc1nc(Cc2cccc(C(F)(F)F)c2)sc1-c1ccc(C(N)=O)nc1 | cell-free assay, competition with immobilised ligand | 1 µM | remaining binding | 100% |
| Cc1cnc(NC2CCOCC2)nc1-n1cnc(C(=O)NC(CN)c2cc(F)cc(Cl)c2)c1 (stereo not shown) | enzyme activity, inhibitor, radiometric | 1 µM | remaining activity | 40% |
| CNC(=O)c1cc(Oc2ccc(NC(=O)Nc3ccc(Cl)c(C(F)(F)F)c3)cc2)ccn1 | enzyme activity, inhibitor | 10 µM | inhibition | 10% |
| CCN(CC)CCNC(=O)c1c(C)[nH]c(/C=C2\C(=O)Nc3ccc(Cl)cc32)c1C | enzyme activity, inhibitor | 0.5 µM | remaining activity | 82.9% |
| COc1cc(-c2cc(-c3ccc(N4CCNCC4)cc3)cnc2C)cc(OC)c1OC | enzyme activity, inhibitor | 1 µM | inhibition | 3% |
| Cn1cnc(Br)c1C1=CN(c2ncnc3[nH]cnc23)CCS1 | enzyme activity, inhibitor, radiometric | 50 nM | inhibition | 32.9% |
| O=C(O)c1ccc2c3c1cccc3c(=O)n1c3ccccc3nc21 | enzyme activity, inhibitor | 0.5 µM | remaining activity | 90.9% |
| CC(=O)Nc1c(C(C)=O)c(=O)n(C)c2nc(-c3ccc(Cl)cc3Cl)c(-c3ccc(Cl)cc3)cc12 | cell-free assay, competition with immobilised ligand | 1 µM | remaining binding | 100% |
| O=C(Nc1cnn(-c2csc(C(=O)NC3COC3)c2)c1)Nc1ccccc1Cl | enzyme activity, inhibitor | 5 µM | remaining activity | 112% |
| CCN(CC)CCNC(=O)c1c(C)[nH]c(/C=C2\C(=O)Nc3ccc(F)cc32)c1C | enzyme activity, inhibitor | 0.3 µM | inhibition | 32% |
| COc1ccc(C(=O)Nc2sc3c(c2C(N)=O)CCCC3)cc1OC | enzyme activity, inhibitor | 0.5 µM | remaining activity | 82.8% |
| CNCc1ccccc1-c1csc([C@@H](C)Nc2nc(C)nc3cc(OC)c(OC)cc23)c1 | cell-free assay, competition with immobilised ligand | 1 µM | remaining binding | 98% |
| Cc1ccc(C(=O)Nc2ccc(CN3CCN(C)CC3)c(C(F)(F)F)c2)cc1C#Cc1cnc2cccnn12 | enzyme activity | 23.5 nM | remaining activity | 86% |
| CCCCN(CCCC)C(=O)CN1C[C@@H](c2cc(OC)c3c(c2)OCO3)[C@H](C(=O)O)[C@H]1CC(C)(C)CCC | cell-free assay, competition with immobilised ligand | 1 µM | remaining binding | 100% |
| CCCOc1ccc(OC)c(F)c1C(=O)c1ccc(C(=O)N[C@@H]2CNC[C@H]2NC(=O)c2ccc3[nH]ncc3c2)cc1 | enzyme activity, inhibitor | 10 µM | remaining activity | 22% |
| Cc1c(NC(=O)c2cc(C(N)=O)nc3cc(F)ccc23)c(C(F)(F)F)nn1Cc1ccc(C(C)(C)C)cc1 | cell-free assay, competition with immobilised ligand | 1 µM | remaining binding | 100% |
| CN1CC(Oc2cnc(C#N)cc2-c2ccn3nc(NC(=O)C4CC4)cc3c2)C1 | enzyme activity, inhibitor | 1 µM | inhibition | 3% |
| CC1=C(C#N)C(c2ccc3c(c2)c(NC(=O)c2ccccc2C)nn3C)C(C#N)=C(C)N1 | cell-free assay, competition with immobilised ligand | 1 µM | remaining binding | 71% |
| CC(C)(O)[C@H]1CC[C@H](Nc2ccc3ncc(-c4cccc(C(F)(F)F)c4)n3n2)CC1 | enzyme activity, inhibitor | 1 µM | remaining activity | 15.4% |
| C[C@@H]1CN(c2cc(-c3nn(C)c4ccc(OC5(C)CC5)cc34)ncn2)C[C@H](C)O1 | cell-free assay, competition with immobilised ligand | 1 µM | remaining binding | 99% |
| CC(C)(C)c1nc2c(s1)c1nc(N)ncc1c1ccc(NS(=O)(=O)c3c(F)cccc3F)c(F)c12 | enzyme activity, inhibitor, radiometric | 1 µM | remaining activity | 118% |
